In assay [1] the test system is Hippocampus. In words: Inhibition of delayed rectifier potassium current in Sprague-Dawley rat hippocampal neurons at 1 mM. Type of assay: functional, tissue-based. Summed up:
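CA1 pyramidal neurons acutely dissociated from 5- to 9-day-old Sprague-Dawley rats (protease XXIII 3 mg/mL, 32 °C, 8 min). Whole-cell voltage clamp at 21-23 °C, 3-4 MΩ electrodes with KCl pipet solution, 75-85% series-resistance compensation, online leak subtraction. Compound dissolved in external solution and delivered by rapid solution changer. IK amplitude read at 300 ms latency.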

Assay [2] can be described thus: Blockade of voltage-gated potassium channel assessed as inhibition of fast transient potassium current in Sprague-Dawley rat hippocampal neurons by whole cell voltage clamp method. Type of assay: tissue-based. Particulars: Hippocampus. Put shortly:
(§1)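 CA1 pyramidal neurons were acutely dissociated from 5- to 9-day-old Sprague-Dawley rats (500 µm minislices, protease XXIII 3 mg/mL, 32 °C, 8 min). Whole-cell voltage clamp was run at 21-23 °C with KCl 140 mM pipettes and leak subtraction. Compound was applied externally by rapid solution changer across a concentration range. IA was read as peak amplitude and IK at 300 ms latency. IC50 came from concentration-response curve fitting.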

The nature of assay [3]: Blockade of voltage-gated potassium channel assessed by inhibition of delayed rectifier potassium current in Sprague-Dawley rat hippocampal neurons by whole cell voltage clamp method. The assay is classed as tissue-based. The conditions noted are these: Hippocampus. Summed up:
as §1

The subject of assay [4] is Hippocampus. Kind of assay: Inhibition of fast transient potassium current in Sprague-Dawley rat hippocampal neurons at 100 uM by whole cell voltage clamp method. Type of assay: functional. Put shortly: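 In the primary screen, 100 µM compound was dissolved in external solution and delivered by rapid solution changer to dissociated CA1 pyramidal neurons from 5- to 9-day-old Sprague-Dawley rats. Whole-cell voltage clamp was run at 21-23 °C, with series resistance compensated 75-85% and online leak subtraction. Fast transient K+ current (IA) was measured as peak amplitude.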

Assay [5] concerns Hippocampus. In words: Inhibition of delayed rectifier potassium current in Sprague-Dawley rat hippocampal neurons at 30 uM. Type of assay: functional, tissue-based. Put shortly:
(§2)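 IK was recorded by whole-cell voltage clamp (21-23 °C, 3-4 MΩ KCl-based pipettes) in dissociated CA1 pyramidal neurons from 5- to 9-day-old Sprague-Dawley rats. Compound was applied intracellularly at the stated concentration. IK amplitude was measured at 300 ms latency, normalized and followed over time after application. Values are mean ± SEM, n = 5.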

Assay [6] is filed under the species Rattus norvegicus. In words: Selectivity for inhibition of delayed rectifier potassium current over inhibition of fast transient potassium current at potassium channel in Sprague-Dawley rat hippocampal neurons. Type of assay: tissue-based. Particulars: Hippocampus.
The test system of assay [7] is Hippocampus. In words: Inhibition of delayed rectifier potassium current in Sprague-Dawley rat hippocampal neurons at 100 uM. The assay is classed as functional, tissue-based. Put shortly:
as §2

The test system of assay [8] is Hippocampus. Kind of assay: Inhibition of delayed rectifier potassium current in Sprague-Dawley rat hippocampal neurons at 10 uM. The assay is classed as functional, tissue-based. Summed up:
as §2

Assay [9] relates to Hippocampus. In words: Inhibition of delayed rectifier potassium current in Sprague-Dawley rat hippocampal neurons at 300 uM. The assay is classed as functional, tissue-based. Put shortly: as §2

The source made the active and inactive calls. No cut-off for these calls is given here.

One may read the IC50 as the concentration at which inhibition is half-maximal. As usually defined, the inhibition is the change of the read-out against control, counted positive when it falls. Read a low inhibition as little suppression. With `COc1ccc2c(CCN)c[nH]c2c1`, in assay [1], the outcome was inactive. Besides, the figures for the half-maximal inhibitory concentration (IC50) in assay [2] and in assay [3] were 524 µM and 972 µM, respectively. Moreover, the inhibition at 100 µM in assay [4] amounted to 10%.
Take `NCCNS(=O)(=O)c1cccc2c(Cl)cccc12`: the outcome in assay [5] was inactive. Further, the Ratio IC50 in assay [6] came to 6.9. For the same molecule, the IC50 in assay [2] stood at 124 µM; in assay [3], 18 µM. Also, the inhibition at 100 µM in assay [4] came to 27%.
For `NC(COc1ccccc1)c1ccc2c(c1)OCCO2` (stereo not given), the Ratio IC50 in assay [6] was 11. In addition, the IC50 in assay [2] was determined as 737 µM; in assay [3], 67 µM. Moreover, the result in assay [7] was inactive. Also, the inhibition at 100 µM in assay [4] was found to be 20%.
As for `O=S(=O)(CCN1CCN(Cc2ccccc2)CC1)c1ccc(Cl)cc1`, the Ratio IC50 in [6] amounted to 16.3. Further, the figures for the IC50 in assay [2] and in [3] were 980 µM and 60 µM, respectively. The outcome in assay [7] was inactive. The same molecule showed an inhibition at 100 µM in assay [4] of 11%.
With `Cc1ccc(S(=O)(=O)NCCOCCOCCOCCNS(=O)(=O)c2ccc(C)cc2)cc1`, the result in assay [8] and in assay [9] was inactive. Besides, in [6], the Ratio IC50 was determined as 13.3. Further, the values for the half-inhibitory concentration (IC50) in assay [2] and in assay [3] were 28 µM and 2.1 µM, respectively. Besides, the inhibition at 100 µM in assay [4] was determined as 63%.
`Cc1nc(-c2cccnc2)nc(NCCN)c1Cl`: the Ratio IC50 in assay [6] was found to be 2.9. The values for the 50% inhibitory concentration (IC50) in assay [2] and in [3] were 244 µM and 83 µM, respectively. Testing at 100 µM in assay [4] gave an inhibition of 9%. In assay [9], the outcome was inactive.

The values are drawn from ChEMBL document CHEMBL1139222, “Discovering potassium channel blockers from synthetic compound database by using structure-based virtual screening in conjunction with electrophysiological assay” (J Med Chem, 2007).
